SIRT5 block: blocks human SIRT5 desuccinylation of peptide | Q9NXA8 | 1.1% of 330,000 active | Purified SirT5, succinyl-peptide AMC, trypsin-coupled fluorescence | inhibition, % at 15 µM | AID 652115; in the data active = inhibition above about 15%
Target sequence (Q9NXA8 whole entry, looked up): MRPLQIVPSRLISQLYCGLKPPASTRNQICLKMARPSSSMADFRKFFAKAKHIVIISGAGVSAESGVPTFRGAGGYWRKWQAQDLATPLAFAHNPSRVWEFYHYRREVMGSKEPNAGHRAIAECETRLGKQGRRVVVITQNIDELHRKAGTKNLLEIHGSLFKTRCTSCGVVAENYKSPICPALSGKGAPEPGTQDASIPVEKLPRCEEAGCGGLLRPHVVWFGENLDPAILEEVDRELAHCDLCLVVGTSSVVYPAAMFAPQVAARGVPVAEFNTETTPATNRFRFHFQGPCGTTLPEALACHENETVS
DENV2 CPE: protects cells from dengue virus 2 cytopathic effect; DENV2-infected cells, cytopathic effect rescue, plate reader; 1.7% of 350,000 active; CPE inhibition, % at 9.99 µM; AID 651640; in the data active = CPE inhibition above about 20%, passing the limit was not always enough; tested in BHK-21 cells;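 note: 0% = median of neutral control wells and 100% = median of positive control wells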
E-selectin induc: induces E-selectin expression in human endothelial cells. P16581. HUVEC E-selectin immunofluorescence imaging; normalized: neutral wells 0, TNF-alpha wells 100. activation, % at 7.58 µM. 0.37% of 260,000 active. AID 686992;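 active = mean E-selectin-positive cell signal at least 10% of the positive control, reached in at least 60% of replicates, without over 20% cell loss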
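material = human umbilical vein endothelial cells (HUVEC), E-selectin induction | quantity = 3,000 cells/well | medium = EGM-2 growth medium on 0.1% gelatin-coated wells | technique = immunofluorescence imaging | read-out basis = % PE-positive cells | control set = TNF-alpha positive control, DMSO neutral control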
* = called active by the depositor. A selection: hits, their analogues and other compounds. The true share with any hit is near 2.8%.

What do the screens show for `C[C@H](CO)N1C[C@H](C)[C@@H](CN(C)Cc2ccc(C(F)(F)F)cc2)Oc2ccc(NC(=O)C3CCCCC3)cc2CC1=O`?
SIRT5 block: 2.6; DENV2 CPE: 42.0*; E-selectin induc: 0.3

How did O=C(NCCN=C1NS(=O)(=O)c2ccccc21)c1ccco1 do in these assays?
SIRT5 block: 20.0*

What do the screens show for `C[C@H](O)C#Cc1ccc2c(c1)O[C@@H](CN(C)C(=O)c1ccncc1)[C@H](C)CN([C@H](C)CO)S2(=O)=O`?
DENV2 CPE: -1.1; E-selectin induc: -4.6

How did CCc1cnc(N2[C@@H](C#N)[C@@H](c3ccccc3)[C@@H]2CO)s1 do in these assays?
SIRT5 block: 1.3; DENV2 CPE: 49.5*; E-selectin induc: 1.0

What do the screens show for `CCCNC(=O)C[C@H]1CC[C@H]2[C@H](COc3ccc(NC(=O)c4cccc(F)c4)cc3C(=O)N2C)O1`?
SIRT5 block: -3.5; DENV2 CPE: 11.6; E-selectin induc: -0.1

What do the screens show for `COCCOC(=O)N1C(=O)[C@@]2(c3cc(C#CCCO)ccc31)[C@H](c1ccccc1OCCO)N1[C@H](c3ccccc3)[C@H](c3ccccc3)OC(=O)[C@H]1[C@@H]2C(=O)N1CCN(c2ncccn2)CC1`?
SIRT5 block: 19.0*; DENV2 CPE: -0.4

What do the screens show for `COc1ccc(OCc2cc(C(=O)NCCN3CCCC(O)C3)no2)c(Cl)c1` (stereo unspecified)?
SIRT5 block: 1.1; DENV2 CPE: 7.0; E-selectin induc: 0.5

How did C[C@@H]1CN([C@H](C)CO)C(=O)c2cccc(NS(C)(=O)=O)c2O[C@@H]1CN(C)CC1CCCCC1 do in these assays?
SIRT5 block: 18.1*; DENV2 CPE: 16.3; E-selectin induc: -0.2

What do the screens show for `C[C@@H]1CN([C@H](C)CO)C(=O)c2cc(C#Cc3cccc(F)c3)cnc2O[C@H]1CN(C)CC1CCCC1`?
SIRT5 block: -1.1; DENV2 CPE: inconclusive; E-selectin induc: 0.0

How did C[C@H](CO)N1C[C@H](C)[C@H](CN(C)Cc2ccc(-c3ccccc3)cc2)Oc2ccc(NS(=O)(=O)c3ccc(F)cc3)cc2C1=O do in these assays?
SIRT5 block: 14.6; DENV2 CPE: -0.6; E-selectin induc: 1.6

Results for COc1cccc(S(=O)(=O)N(C)C[C@H]2Oc3cc(C#CCN(C)C)ccc3S(=O)(=O)N([C@@H](C)CO)C[C@H]2C)c1 ?
SIRT5 block: 3.0; DENV2 CPE: -1.3; E-selectin induc: -0.1

How did COc1cccc(-c2ccc3c(c2)O[C@@H](CN(C)C(=O)c2ccccc2F)[C@H](C)CN([C@H](C)CO)S3(=O)=O)c1 do in these assays?
SIRT5 block: 6.8; DENV2 CPE: -0.1

How did C[C@@H]1CN([C@@H](C)CO)C(=O)c2cccc(NC(=O)c3ccc(-c4nccs4)cc3)c2O[C@@H]1CN(C)Cc1ccccc1 do in these assays?
SIRT5 block: 15.4*; DENV2 CPE: 8.6; E-selectin induc: 0.2

What do the screens show for `COc1cccc(S(=O)(=O)N2C[C@@H]3N[C@H](C2)C3c2ccc(-c3ccccc3OC)cc2)c1` (stereo partly specified)?
SIRT5 block: 8.7; DENV2 CPE: -4.8; E-selectin induc: 0.4

What do the screens show for `Cc1cc2cc(CNC(=O)c3ccc(S(=O)(=O)N4CCCC4)cc3)ccc2n1C`?
SIRT5 block: -7.9; DENV2 CPE: 10.8; E-selectin induc: inconclusive

What do the screens show for `O=C(NCc1ccccc1F)C1CCC(=O)N(Cc2ccc(Cl)cc2)C1` (stereo unspecified)?
SIRT5 block: -0.3; DENV2 CPE: 1.1

Results for C[C@H](CO)N1C[C@H](C)[C@@H](CN(C)Cc2ccc3c(c2)OCO3)Oc2ccc(NS(=O)(=O)c3cn(C)cn3)cc2CC1=O ?
DENV2 CPE: 45.4*; E-selectin induc: -0.1

What do the screens show for `Nc1ccc2oc(-c3ccccc3Cl)cc(=O)c2c1O`?
DENV2 CPE: 104.9*; E-selectin induc: -0.2

How did C[C@@H]1CN([C@@H](C)CO)C(=O)c2cccc(NC(=O)c3ccc(-c4nccs4)cc3)c2O[C@@H]1CN(C)S(=O)(=O)c1ccc(Cl)cc1 do in these assays?
SIRT5 block: 2.9; DENV2 CPE: 15.0; E-selectin induc: -0.3

What do the screens show for `COCc1cccc(-c2csc(C(N)c3ccc(F)c(F)c3)n2)c1` (stereo unspecified)?
DENV2 CPE: 21.1*; E-selectin induc: 0.0

Results for CO[C@H]1CN(C)C(=O)c2cc(NS(=O)(=O)c3ccccc3)ccc2OC[C@@H](C)N(C)C[C@@H]1C ?
E-selectin induc: 0.1

How did CC(=O)Nc1ccccc1OCCCN1CCC(C(O)(c2ccccc2)c2ccccc2)CC1 do in these assays?
SIRT5 block: 0.6; DENV2 CPE: 4.0; E-selectin induc: 1.0
